Results published in ChEMBL document CHEMBL4414625, “Discovery of Second-Generation NLRP3 Inflammasome Inhibitors: Design, Synthesis, and Biological Characterization” (J Med Chem, 2019).
Activity calls are given as the source filed them. No cut-off for these calls is given here.

Key:
[1] = test system: Mus musculus; assay: Inhibition of LPS-induced serum IL-1beta production in C57BL/6 mouse at 10 mg/kg, ip pretreated before LPS challenge and measured after […] post LPS challenge by ELISA; format: functional, organism-based
[2] = test system: Mus musculus; assay: Inhibition of LPS-induced serum TNFalpha production in C57BL/6 mouse at 10 mg/kg, ip pretreated before LPS challenge and measured after […] post LPS challenge by ELISA; format: functional, organism-based
[3] = test system: Mus musculus; assay: Inhibition of LPS-induced serum IL-1beta production in nlrp3-/- C57BL/6 mouse at 10 mg/kg, ip pretreated before LPS challenge and measured after […] post LPS challenge by ELISA; format: functional, organism-based
[4] = Toxicity in human hCMEC/D3 cells assessed as reduction in cell viability at 20 uM; format: cell-based; settings: hcmec/d3, 20 µM
In short: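 hCMEC/D3 cells (passage 25-35, EGM-2-based media) exposed to compound at 20 μM for 2 h; viability read by Live/Dead staining. Mean ± SEM from 3 independent experiments, ≥triplicates each.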

Structure (SMILES)	inhibition [1]	inhibition [2]	inhibition [3]	Activity [4]
C#CCNS(=O)(=O)c1ccc(CCN(Cc2cc(Cl)ccc2OC)C(=O)C=C)cc1	Active	Active		
C#CCNS(=O)(=O)c1ccc(CCN(Cc2cc(Cl)ccc2OCCC)C(=O)Cc2ccsc2)cc1	Active	inactive	inactive	Non-Toxic
CC(C)(O)c1coc(S(=O)(=O)NC(=O)Nc2c3c(cc4c2CCC4)CCC3)c1	Active			
